Source: ChEMBL document CHEMBL2412970, “Synthesis and anticancer activity of 2,4-disubstituted furo[3,2-b]indole derivatives” (Eur J Med Chem, 2013)
The source made the active and inactive calls. The rule behind the calls is not given here.

Tests used:
A498 [1] = experiment: Induction of apoptosis in human A498 cells assessed as reduction in mitochondrial membrane potential at 0.5 uM after 12 to 48 hrs by JC-1 staining-based flow cytometry; type: functional, cell-based
How it was run: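 A498 cells at 1 × 10⁶ cells/mL, untreated or treated for 12–48 h, were stained with JC-1 working solution for 10–15 min and analysed by flow cytometry. High-potential cells show intense red JC-1 aggregate fluorescence; loss of potential is scored as the population with reduced red fluorescence.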

HL-60(TB) = experiment: Cytotoxicity against human HL-60(TB) cells after 48 hrs by sulforhodamine B assay; type: functional; conditions: HL-60, 48 h
OVCAR-8 = experiment: Cytotoxicity against human OVCAR8 cells after 48 hrs by sulforhodamine B assay; type: functional; conditions: OVCAR-8, 48 h
A498 [2] = experiment: Cell cycle arrest in human A498 cells assessed as accumulation at G2/M phase at 0.5 uM after 48 hrs by propidium iodide staining-based flow cytometry (reference value: 5.39 +/- 0.01%); type: functional
SF-295 = experiment: Cytotoxicity against human SF295 cells after 48 hrs by sulforhodamine B assay; type: functional; conditions: SF-295, 48 h
A498 [3] = experiment: Cell cycle arrest in human A498 cells assessed as accumulation at G2/M phase at 0.5 uM after 24 hrs by propidium iodide staining-based flow cytometry (reference value: 5.39 +/- 0.01%); type: functional
A498 [4] = experiment: Induction of apoptosis in human A498 cells assessed as early apoptotic cells at 0.5 uM after 24 hrs by AnnexinV/FITC-propidium iodide staining-based flow cytometry (reference value: 3.9%); type: functional
LOX IMVI = experiment: Cytotoxicity against human LOXIMVI cells after 48 hrs by sulforhodamine B assay; type: functional
ACHN = experiment: Cytotoxicity against human ACHN cells after 48 hrs by sulforhodamine B assay; type: functional
MDA-MB-468 = experiment: Cytotoxicity against human MDA-MB-468 cells after 48 hrs by sulforhodamine B assay; type: functional; conditions: MDA-MB-468, 48 h
SF-539 = experiment: Cytotoxicity against human SF539 cells after 48 hrs by sulforhodamine B assay; type: functional; conditions: SF-539, 48 h
BT-549 = experiment: Cytotoxicity against human BT549 cells after 48 hrs by sulforhodamine B assay; type: functional; conditions: BT-549, 48 h
COLO 205 = experiment: Cytotoxicity against human COLO205 cells after 48 hrs by MTT assay; type: functional, cell-based; conditions: COLO 205, 48 h
How it was run: (§1)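 Cells were treated with a range of concentrations for 48 h. Viability was read by MTT: formazan was dissolved in DMSO and absorbance read at 570 nm. Untreated or 0.1% DMSO cells served as control. Data are mean from three independent experiments. HL-60, H460 and COLO 205 were kept in RPMI-1640 with 10% FBS and penicillin/streptomycin.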

A498 [5] = experiment: Cytotoxicity against human A498 cells assessed as reduction in cell viability at 0.5 uM after 48 hrs by MTT assay relative to control; type: functional
HL-60 = experiment: Cytotoxicity against human HL60 cells after 48 hrs by MTT assay; type: functional, cell-based; conditions: HL-60, 48 h; how it was run: as §1
A498 [6] = experiment: Induction of apoptosis in human A498 cells assessed as increase in Apaf-1 level at 0.5 uM after 6 to 48 hrs by Western blotting analysis; type: functional, cell-based
How it was run: (§2)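 A498 cells exposed for 6, 12, 24, 36 or 48 h, then washed in PBS and lysed. Lysates were held on ice for 30 min and spun at 12 000g for 20 min. Supernatant protein was measured by Bradford assay, run on 10% SDS-PAGE and transferred to nitrocellulose. Blots were probed for AIF, Endo G, Apaf-1, cytochrome c, caspase 9 and caspase 3, with β-actin as loading control; n = 3 independent experiments.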

A498 [7] = experiment: Induction of apoptosis in human A498 cells assessed as increase in AIF level at 0.5 uM after 6 to 48 hrs by Western blotting analysis; type: functional, cell-based; how it was run: as §2
NCI/ADR-RES = experiment: Cytotoxicity against human NCI/ADR-RES cells after 48 hrs by sulforhodamine B assay; type: functional
HCT-116 = experiment: Cytotoxicity against human HCT116 cells after 48 hrs by sulforhodamine B assay; type: functional; conditions: HCT-116, 48 h
A498 [8] = experiment: Induction of apoptosis in human A498 cells assessed as early apoptotic cells at 0.5 uM after 36 hrs by AnnexinV/FITC-propidium iodide staining-based flow cytometry (reference value: 3.9%); type: functional
A498 [9] = experiment: Cell cycle arrest in human A498 cells assessed as accumulation at sub-G1 phase at 0.5 uM by propidium iodide staining-based flow cytometry; type: functional; conditions: TDE = time-dependent effect
NCI-H460 = experiment: Cytotoxicity against human NCI-H460 cells after 48 hrs by sulforhodamine B assay; type: functional; conditions: NCI-H460, 48 h
A498 [10] = experiment: Cell cycle arrest in human A498 cells assessed as accumulation at sub-G1 phase at 0.5 uM after 36 hrs by propidium iodide staining-based flow cytometry (reference value: 0.10 +/- 0.07%); type: functional
[11] = Cytotoxicity against human Hep3B cells after 48 hrs by MTT assay; type: functional, cell-based, Hep 3B2
UACC-257 = experiment: Cytotoxicity against human UACC257 cells after 48 hrs by sulforhodamine B assay; type: functional; conditions: UACC-257, 48 h
A498 [12] = experiment: Induction of apoptosis in human A498 cells assessed as increase in cytochrome C level at 0.5 uM after 6 to 48 hrs by Western blotting analysis; type: functional, cell-based; how it was run: as §2
MCF7 = experiment: Cytotoxicity against human MCF7 cells after 48 hrs by sulforhodamine B assay; type: functional; conditions: MCF7, 48 h
NCI-H522 = experiment: Cytotoxicity against human NCI-H522 cells after 48 hrs by sulforhodamine B assay; type: functional; conditions: NCI-H522, 48 h
MDA-MB-435 = experiment: Cytotoxicity against human MDA-MB-435 cells after 48 hrs by sulforhodamine B assay; type: functional; conditions: MDA-MB-435, 48 h
UACC-62 = experiment: Cytotoxicity against human UACC62 cells after 48 hrs by sulforhodamine B assay; type: functional; conditions: UACC-62, 48 h
A498 [13] = experiment: Cytotoxicity against human A498 cells assessed as reduction in cell viability at 1 uM after 48 hrs by MTT assay relative to control; type: functional
[14] = read-out: pLC50 (the source's name) (converted)

OCc1ccc(Cn2c3ccccc3c3oc(CO)cc32)o1
Activity (A498 [1]): Active | GI50 (HL-60(TB)): > 100 µM | CC50 (HL-60(TB); [14]): > 100 µM | TGI (HL-60(TB); read-out: pTGI): > 100 µM | GI50 (OVCAR-8): > 100 µM | CC50 (OVCAR-8; [14]): > 100 µM | TGI (OVCAR-8; read-out: pTGI): > 100 µM | Activity (A498 [2]): 18.09% | GI50 (SF-295): 26.9 µM | CC50 (SF-295; [14]): > 100 µM | TGI (SF-295; read-out: pTGI): > 100 µM | Activity (A498 [3]): 11.37% | Activity (A498 [4]): 12.7% | GI50 (LOX IMVI): 66.1 µM | CC50 (LOX IMVI; [14]): > 100 µM | TGI (LOX IMVI; read-out: pTGI): > 100 µM | GI50 (ACHN): 79.4 µM | CC50 (ACHN; [14]): > 100 µM | TGI (ACHN; read-out: pTGI): > 100 µM | GI50 (MDA-MB-468): 0.17 µM | TGI (MDA-MB-468; read-out: pTGI (converted)): 0.562 µM | GI50 (SF-539): > 100 µM | CC50 (SF-539; [14]): > 100 µM | TGI (SF-539; read-out: pTGI): > 100 µM | GI50 (BT-549): 3.89 µM | CC50 (BT-549; [14]): > 100 µM | TGI (BT-549; read-out: pTGI (converted)): 61.7 µM | IC50 (COLO 205): 31.1 µM | Activity (A498 [5]): 37.5% | IC50 (HL-60): > 50 µM | Activity (A498 [6]): Active | Activity (A498 [7]): Active | GI50 (NCI/ADR-RES): > 100 µM | CC50 (NCI/ADR-RES; [14]): > 100 µM | TGI (NCI/ADR-RES; read-out: pTGI): > 100 µM | GI50 (HCT-116): 0.912 µM | CC50 (HCT-116; [14]): > 100 µM | TGI (HCT-116; read-out: pTGI): > 100 µM | Activity (A498 [8]): 21.5% | Activity (A498 [9]): tde | GI50 (NCI-H460): > 100 µM | CC50 (NCI-H460; [14]): > 100 µM | TGI (NCI-H460; read-out: pTGI): > 100 µM | Activity (A498 [10]): 3.16% | IC50 [11]: > 50 µM | GI50 (UACC-257): 1.45 µM | CC50 (UACC-257; [14]): > 100 µM | TGI (UACC-257; read-out: pTGI (converted)): 4.37 µM | Activity (A498 [12]): Active | GI50 (MCF7): 9.33 µM | CC50 (MCF7; [14]): > 100 µM | TGI (MCF7; read-out: pTGI): > 100 µM | GI50 (NCI-H522): 39.8 µM | CC50 (NCI-H522; [14]): > 100 µM | TGI (NCI-H522; read-out: pTGI): > 100 µM | GI50 (MDA-MB-435): > 100 µM | CC50 (MDA-MB-435; [14]): > 100 µM | TGI (MDA-MB-435; read-out: pTGI): > 100 µM | GI50 (UACC-62): 3.24 µM | CC50 (UACC-62; [14]): > 100 µM | TGI (UACC-62; read-out: pTGI): > 100 µM | Activity (A498 [13]): 19.4%
